Measured values pooled from the literature.
Protocols differ between the studies behind these lines.
Read-out: cell growth or viability

Structure (SMILES)	cell line	method	time	quantity	result
COc1cccc2c1C(=O)c1c(O)c3c(c(O)c1C2=O)C[C@@](O)(C(=O)CO)C[C@@H]3O[C@H]1C[C@H](N)[C@H](O)[C@H](C)O1	MDA-MB-157	MTT	72 h	IC50	0.5 µM
C[C@H](NC(=O)[C@H](CC(=O)NCC(C)(C)C)NC(=O)C(=O)c1c[nH]c2ccccc12)C(=O)NCc1ccc(F)cc1F	RPMI-8226	MTS	72 h	IC50	11.5 µM
C=CC(=O)N1CCN(c2nc(=O)n(-c3c(C)ccnc3C(C)C)c3nc(-c4c(O)cccc4F)c(F)cc23)[C@@H](C)C1	TOV21G	ATP luminescence	–	IC50	> 10 µM
CCC[C@H]1NC(=O)[C@H](Cc2cc(Cl)ccc2-c2cnn(C)c2)N(C)C(=O)[C@H](CC(C)C)NC(=O)[C@@H](N(C)C(=O)[C@H](CCCCN2CCOCC2)NC(=O)[C@@H](c2cccnc2)C2CCCCC2)CCCCNC1=O	NCI-H69	MTT	5 days	GI50	5.2 µM
CCNCCCn1c2c(c3cc(OC)c(OC)cc3c1=O)C(=O)c1cc3c(nc1-2)OCO3	RPMI-8226	MTS	72 h	IC50	0.19 µM
C=CC(=O)NC1CCN(c2ncc3ncnc(Nc4ccc(Oc5ccc6c(c5)ncn6C)c(C)c4)c3n2)CC1	CAL-120	–	–	EC50	4.93 µM
C=C(F)C(=O)N1CCN(c2nc(OC[C@@H]3CCCN3C)nc3c2CCN(c2cccc4cccc(Cl)c24)C3)C[C@@H]1CC#N	TOV21G	ATP luminescence	–	IC50	> 10 µM
COc1cc2c3c(n(CCCNCCO)c(=O)c2cc1OC)-c1nc2c(cc1C3=O)OCO2	RPMI-8226	MTS	72 h	IC50	0.559 µM
CCCN1C(=O)[C@H](CC(C)C)NC(=O)[C@@H](N(C)C(=O)[C@H](CC2CCC2)NC(=O)[C@@H]2C[C@@H](F)CN2C(=O)[C@@](C)(O)C(F)(F)F)CCCCNC(=O)C2(CC2)NC(=O)[C@@H]1Cc1cc(Cl)ccc1Cl	NCI-H69	MTT	5 days	GI50	0.006 µM
